# Assay results taken from ChEMBL document CHEMBL4732158, “Bicyclic Ligand-Biased Agonists of S1P: Exploring Side Chain Modifications to Modulate the PK, PD, and Safety Profiles” (J Med Chem, 2021).
# Activity calls are given as the source filed them. The rule behind the calls is not given here.
# Tests used:
# [1] = tested on: Rattus norvegicus; assay: Reduction in circulating lymphocytes count in Lewis rat at 2 mg/kg, po measured at 4 hrs by hematology analyzer based analysis; type: functional; design: scale not given: the % may be the effect or the level left
# In short: (§1)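 Lewis rats (n = 2−4) dosed orally; whole-blood lymphocyte counts taken 4 h and 24 h after dosing and reduction expressed versus vehicle-treated rats. Significance by ANOVA with Dunnett's test (p < 0.05 vs vehicle). Blood levels of parent and phosphate metabolite measured at the same time points in this PK/PD screen.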
# [2] = Drug concentration in Lewis rat blood assessed as concentration of parent compound at 2 mg/kg, po measured at 4 hrs by LC-MS/MS analysis; type: ADME, organism-based; conditions: Lewis, blood, read-out: Ct
# In short: (§2)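 Lewis rats (n = 2−4) dosed orally at 0.5, 1, 2 or 5 mg/kg; blood parent and phosphate metabolite concentrations and lymphocyte counts taken 4 and 24 h post-dose; phosphate-to-parent ratio from 24 h levels; significance versus vehicle by ANOVA with Dunnett's test.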
# [3] = Reduction in circulating lymphocytes count in Lewis rat at 2 mg/kg, po measured at 24 hrs by hematology analyzer based analysis; type: Functional, organism-based; design: scale not given: the % may be the effect or the level left; conditions: in vivo; in short: as §1
# [4] = Drug concentration in Lewis rat blood assessed as concentration of parent compound at 2 mg/kg, po measured at 24 hrs by LC-MS/MS analysis; type: ADME, organism-based; conditions: in vivo, read-out: Ct; in short: as §2
# [5] = Half life in Lewis rat at 2 mg/kg, po measured at 4 to 72 hrs; type: ADME, organism-based; conditions: Lewis, in vivo, time 4-72 hrs
# In short: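 Half-life estimated from oral-dosing blood PK profiles in Lewis rats sampled at four time points: 4, 24, 48 and 72 h.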
# [6] = Ratio of drug metabolism in Lewis rat blood assessed as phosphate ester metabolite to parent drug at 2 mg/kg, po measured at 24 hrs by LC-MS/MS analysis; type: ADME, organism-based; conditions: in vivo; in short: as §2
# [7] = Pulmonary toxicity in Lewis rat assessed as fold elevation of BAL protein content at 2 mg/kg, po by chemistry analyzer based analysis relative to control; type: organism-based; conditions: in vivo
# In short: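 Lewis rats dosed orally; bronchoalveolar lavage protein measured at study end, expressed as fold over vehicle control.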
# [8] = Cardiotoxicity in human iPSC derived cardiomyocytes assessed as change in heart rate at 1 nM measured over 2 hrs by multi-electrode array relative to control; type: toxicity, cell-based; conditions: stem cell-derived cardiomyocyte, 0.001 µM
# In short: (§3)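 Phosphate metabolite of each compound prepared and tested on cultured human induced pluripotent stem cell-derived cardiomyocytes at 1 and 10 nM; beat rate change averaged over three or more replicates per concentration unless noted (some n = 2).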
# [9] = Cardiotoxicity in human iPSC derived cardiomyocytes assessed as change in heart rate at 10 nM measured over 2 hrs by multi-electrode array relative to control; type: toxicity, cell-based; conditions: stem cell-derived cardiomyocyte, 0.01 µM; in short: as §3
# [10] = Clearance in cynomolgus monkey at 1 mg/kg, iv; type: ADME, organism-based, Macaca fascicularis; conditions: in vivo
# [11] = Volume of distribution at steady state in cynomolgus monkey at 1 mg/kg, po or 1 mg/kg, iv; type: ADME, organism-based, Macaca fascicularis; conditions: in vivo, read-out: Vdss
# In short: (§4)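 Single IV and oral dosing in male animals, n = 3. Rats were Sprague-Dawley. Vehicle: 18.4% hydroxypropyl-β-cyclodextrin in 13.8 mM citric acid. Blood concentrations followed over time; terminal T1/2 and steady-state volume of distribution taken from the IV dose.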
# [12] = Terminal half life in cynomolgus monkey at 1 mg/kg, po or 1 mg/kg, iv; type: ADME, organism-based, Macaca fascicularis; conditions: in vivo, read-out: beta t1/2 (converted); in short: as §4
# [13] = Oral bioavailability in cynomolgus monkey at 1 mg/kg; type: ADME, organism-based, Macaca fascicularis; conditions: in vivo
# [14] = Clearance in Sprague- Dawley rat at 2 mg/kg, iv; type: ADME, organism-based; conditions: in vivo
# [15] = Volume of distribution at steady state in Sprague- Dawley rat at 2 mg/kg, iv; type: ADME, organism-based; conditions: in vivo, read-out: Vdss; in short: as §4
# [16] = Terminal half life in Sprague- Dawley rat at 2 mg/kg, iv; type: ADME, organism-based; conditions: in vivo, read-out: beta t1/2 (converted); in short: as §4
# [17] = Terminal half life in dog at 1 mg/kg, po; type: ADME, organism-based, Canis lupus familiaris; conditions: in vivo, read-out: beta t1/2 (converted)
# [18] = AUC ratio in orally dosed Sprague-Dawley rat blood assessed as phosphate metabolite to parent compound; type: ADME, organism-based; conditions: in vivo, po
# In short: (§5)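 Phosphate-to-parent ratio computed as blood AUC ratio after oral dosing in rats, dogs and monkeys.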
# [19] = AUC ratio in orally dosed cynomolgus monkey blood assessed as phosphate metabolite to parent compound; type: ADME, organism-based, Macaca fascicularis; conditions: in vivo, po; in short: as §5
# [20] = AUC ratio in orally dosed Beagle dog blood assessed as phosphate metabolite to parent compound; type: ADME, organism-based, Canis lupus familiaris; conditions: in vivo, po; in short: as §5
# [21] = tested on: Rattus norvegicus; assay: Antiinflammatory activity in complete freund's adjuvant-induced Lewis rat model of arthritis assessed as effective dose administered via oral gavage once daily by plethysmometric method; type: functional
# [22] = tested on: Rattus norvegicus; assay: Antiinflammatory activity in complete freund's adjuvant-induced Lewis rat model of arthritis assessed as reduction in paw swelling at 0.3 mg/kg, po administered via gavage once daily and measured at day 13 to 20 by plethysmometric method relative to control; type: functional; design: scale not given: the % may be the effect or the level left; conditions: time 13-20 day
# [23] = target: T1, Sphingosine 1-phosphate receptor 4 (Homo sapiens, UniProt O95977); assay: Agonist activity at recombinant human S1P4 expressed in CHO cell membranes assessed as stimulation of [35S]-GTPgammaS binding measured after 45 mins by liquid scintillation counting method; type: functional, Membrane
# T1 sequence (O95977 whole entry): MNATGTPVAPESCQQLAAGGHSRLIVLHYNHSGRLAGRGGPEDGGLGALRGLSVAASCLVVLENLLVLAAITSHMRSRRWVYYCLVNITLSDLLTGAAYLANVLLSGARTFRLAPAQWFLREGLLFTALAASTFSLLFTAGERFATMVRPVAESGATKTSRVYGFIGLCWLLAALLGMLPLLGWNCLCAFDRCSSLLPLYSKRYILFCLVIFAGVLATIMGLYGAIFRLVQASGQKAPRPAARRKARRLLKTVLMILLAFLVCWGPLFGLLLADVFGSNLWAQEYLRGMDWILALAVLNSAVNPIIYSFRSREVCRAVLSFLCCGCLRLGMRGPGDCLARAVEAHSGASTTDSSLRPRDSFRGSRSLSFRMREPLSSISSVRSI
# [24] = Antimigratory activity against human T cells assessed as inhibition of S1P-induced T cell migration preincubated for 10 mins followed by addition of S1P measured after 120 mins by calcein-AM dye based fluorescence analysis; type: functional
# [25] = Clearance in Sprague- Dawley rat at 1 mg/kg, iv; type: ADME, organism-based; conditions: in vivo
# [26] = Volume of distribution at steady state in Sprague- Dawley rat at 1 mg/kg, po or 1 mg/kg, iv; type: ADME, organism-based; conditions: in vivo, read-out: Vdss; in short: as §4
# [27] = Terminal half life in Sprague- Dawley rat at 1 mg/kg, po or 1 mg/kg, iv; type: ADME, organism-based; conditions: in vivo, read-out: beta t1/2 (converted); in short: as §4
# [28] = Oral bioavailability in Sprague- Dawley rat at 1 mg/kg; type: ADME, organism-based; conditions: in vivo
# [29] = tested on: Rattus norvegicus; assay: Antiinflammatory activity in complete freund's adjuvant-induced Lewis rat model of arthritis assessed as reduction in paw edema administered via oral gavage once daily by plethysmometric method; type: functional, organism-based
# [30] = tested on: Rattus norvegicus; assay: Antiinflammatory activity in complete freund's adjuvant-induced Lewis rat model of arthritis assessed as reduction in paw swelling at 0.5 mg/kg, po administered via gavage once daily and measured at day 18 to 22 by plethysmometric method relative to control; type: functional; design: scale not given: the % may be the effect or the level left; conditions: time 18-22 day
# [31] = tested on: Rattus norvegicus; assay: Antiinflammatory activity in complete freund's adjuvant-induced Lewis rat model of arthritis assessed as reduction in paw edema at 0.5 mg/kg, po administered via gavage once daily and measured at day 18 to 22 by plethysmometric method; type: functional, organism-based; conditions: time 18-22 day
# [32] = tested on: Rattus norvegicus; assay: Antiinflammatory activity in complete freund's adjuvant-induced Lewis rat model of arthritis assessed as increase in paw volume at 2.5 mg/kg, po administered via gavage once daily by plethysmometric method; type: functional, organism-based
concentration at 4 h [2],Activity [3],concentration [4],half-life [5],Ratio [6],clearance [10],Vd [11],half-life [12],bioavailability [13],Ratio AUC [18],Ratio AUC [19],Structure (SMILES),Activity [1],fold change (FC) [7],Activity [8],Activity [9],ED50 [21],further results
0.188 µM,82%,0.098 µM,18 h,2.6,0.582 L/h/kg,9.9 L/kg,17 h,69%,0.3,< 0.1,"COCCCCCC1CCc2cc([C@H]3CC[C@](N)(CO)C3)ccc2C1 (single isomer, unassigned; 24)",67%,1.5,-7%,-23%,0.3 mg/kg,clearance [14]: 0.6 L/h/kg; Vd [15]: 13 L/kg; half-life [16]: 19 h; half-life [17]: 81 h; Ratio AUC [20]: 0.31; Activity [22]: 50%
–,–,–,–,–,–,–,–,–,–,–,CCCCCCCCc1ccc(CCC(N)(CO)COP(=O)(O)O)cc1 (stereo not drawn),–,–,–,–,–,EC50 [23]: 1.6 nM; IC50 [24]: 1.2 nM
0.172 µM,83%,0.11 µM,26 h,1.8,0.444 L/h/kg,8.4 L/kg,21 h,76%,0.9,0.73,"CCOCCCC1CCc2cc([C@H]3CC[C@](N)(CO)C3)ccc2C1 (single isomer, unassigned)",78%,1.2,-14%,-29%,0.3 mg/kg,clearance [25]: 0.36 L/h/kg; Vd [26]: 12 L/kg; half-life [27]: 29 h; bioavailability [28]: 45%; Activity [29]: Dose-dependent effect; Activity [30]: 75%; Activity [31]: inactive; Activity [32]: inactive
